# Cav3 T inh: blocks human Cav3.2 T-type calcium channel; O95180; Cav3.2-expressing cells, Fluo-4 calcium fluorescence FDSS; stronger effect = lower value; B-score at 10 µM; actives 4% (n = 100,000);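 active means single-dose well whose peak fluorescence ratio is a statistical outlier from its plate by either plate-standardised score or position-corrected B-score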
# CYP2C19 activ: activators of human cytochrome P450 2C19. P33261. recombinant CYP2C19, luciferin-H EGE luminescence; stronger effect = higher value; 0 = fully inhibited enzyme, 1 = untreated enzyme. activation factor at 5 µM. 96,000 tested, under 10 active. AID 1025;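 active means activation factor of at least 2 at 5 µM in the primary screen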;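 further: 0 = wells with 2.5 mM tranylcypromine and 1 = vehicle-only wells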
# CYP2C9 inhib: blocks human cytochrome P450 2C9; P11712; CYP2C9 Supersomes, luciferin-H conversion, luminescence; AID 777; inhibition, % at 5 µM; actives 20% (n = 96,000);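 active means blocking of liver enzyme CYP2C9 beyond about 50% at 5 µM, limit read from the data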
# Target sequence (P11712 whole entry, looked up): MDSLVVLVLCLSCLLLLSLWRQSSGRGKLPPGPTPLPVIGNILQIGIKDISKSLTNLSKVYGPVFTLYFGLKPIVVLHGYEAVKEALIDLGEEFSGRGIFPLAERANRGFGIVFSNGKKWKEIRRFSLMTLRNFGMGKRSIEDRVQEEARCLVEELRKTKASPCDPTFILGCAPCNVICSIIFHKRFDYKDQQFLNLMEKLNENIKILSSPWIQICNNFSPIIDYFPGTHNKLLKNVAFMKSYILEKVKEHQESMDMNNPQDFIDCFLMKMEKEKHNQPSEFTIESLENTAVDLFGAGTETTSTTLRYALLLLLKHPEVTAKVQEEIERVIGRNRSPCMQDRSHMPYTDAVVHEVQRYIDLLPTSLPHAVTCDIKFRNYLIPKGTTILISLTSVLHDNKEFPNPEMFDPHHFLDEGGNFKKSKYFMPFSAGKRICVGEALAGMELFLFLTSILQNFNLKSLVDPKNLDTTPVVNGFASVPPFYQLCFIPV
# Rev-RRE block: inhibitors of HIV-1 Rev-RRE RNA interaction. P05866. Rev peptide-RRE RNA binding, FRET. inhibition, % at 8 µM. actives 0.79% (n = 97,000). AID 704;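 active means inhibition above the screen-wide mean plus 3 SD, cut at about 35% in these data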;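 further: 0% = median DMSO wells and 100% = median Neomycin B control wells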
# Target sequence (P05866 whole entry, looked up): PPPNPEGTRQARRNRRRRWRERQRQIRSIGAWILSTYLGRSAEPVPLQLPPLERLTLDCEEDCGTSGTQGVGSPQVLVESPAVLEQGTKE
#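 Material: labelled RRE RNA duplex and labelled Rev peptide / Buffer or medium: HEPES pH 7.5 salt buffer with EDTA / Compound dosing: single point, 8 µM final nominal compound concentration / Benchmarks: DMSO low control, neomycin B high control / Timing: 5 min preincubation and 15 min binding, 25 °C / Technique: FRET fluorescence readout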
# CYP2C9 activ: increases human cytochrome P450 2C9 activity; P11712; recombinant CYP2C9, luciferin-H conversion, luminescence; stronger effect = higher value; factor 1 = untreated enzyme, 0 = blocked; activation factor at 5 µM; actives 1.4% (n = 96,000);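 active means activation factor of 2 or more for CYP2C9 at a 5 µM dose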;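 further: 0 = sulfaphenazole-blocked wells and 1 = vehicle-only wells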
# CYP2C19 inh: blocks human cytochrome P450 2C19; actives 21% (n = 96,000); CYP2C19 Supersomes, luciferin-H EGE luminescence, 30 min; inhibition, % at 5 µM; AID 778;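 active means CYP2C19 inhibition above a set limit at 5 µM in the primary screen, cut at about 50% in these data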;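 further: plate controls were negative control wells for no effect and 2.5 mM tranylcypromine positive control for full effect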
# Active calls of the source: *; . = not tested or not shown; [ ] = remark or other dose. Sampled rows, rich in hits. Any-hit rate of the full collection: about 27%.
SMILES,Cav3 T inh,CYP2C19 activ,CYP2C9 inhib,Rev-RRE block,CYP2C9 activ,CYP2C19 inh
CCOC(=O)CCNC(=O)Nc1ccc2nc(C)n(Cc3ccccc3Cl)c(=O)c2c1,-2.3,0.4,94*,9,0.1,55*
Cc1ccc(C2CN(c3ccccc3)CC2C(=O)c2ccc(F)cc2)cc1 (configuration not stated),.,0.8,37,-2,0.6,21
O=C(Cn1nnc(-c2ccccc2)n1)OCc1ccccc1,-0.035,0.7,10,9,0.9,34
O=C(C1=C[C@H](C2CC2)C[C@H](OCc2ccc(CO)cc2)O1)N1CCOCC1,0.00082,.,.,.,.,.
CCOC(=O)C(Cc1ccccc1)NC(C)=O (configuration not stated),0.65,0.9,-3,7,1,7
O=C(Cn1cnc2ccccc21)NCc1ccccc1,0.36,0.7,2,5,1,28
CCOC(=O)c1sc(NC(=O)CSc2n[nH]c(-c3ccccc3)n2)c(C#N)c1C,.,0.8,72*,.,0.3,19
O=C(NCc1nc2ccccc2[nH]1)c1ccc(Cl)c(S(=O)(=O)N2CCCC2)c1,-2.9,0.3,45,3,0.5,65*
CC1CC(NC(=O)c2ncn[nH]2)CC(C)(C)C1 (configuration not stated),-1.2,0.8,-8,-2,1.1,16
CCOC(=O)c1cnn(-c2sc(C(=O)OCC)c(C)c2C(=O)OCC)c1N,-3.3*,.,.,-4,.,.
COCCNC(=O)CCSCc1ccccc1F,0.64,0.6,7,.,0.9,37
C(=N\N1CCN(Cc2ccccc2)CC1)/c1cccs1,0.0018,0.4,13,-3,0.9,60*
COc1cc(=O)[nH]c(SCc2c(F)c(F)c(F)c(F)c2F)n1,-0.98,0.7,50*,0,0.5,27
COc1ccc2oc(=O)c(C(=O)n3ccc(C)n3)cc2c1,0.16,0.9,5,9,0.9,5
COc1ccccc1CNC(=O)CCCOc1cc(=O)n(C)c2ccccc12,1.3,1,-28,-1,1.3,4
COc1ccc(-c2nnc(SCc3cccc(C)c3)n2N)cc1,0.45,0.5,-14,3,1.1,52*
Cn1c(=O)c2c(nc(OCc3cccnc3)n2Cc2c(F)cccc2Cl)n(C)c1=O,2.8,0.8,52*,1,0.5,17
COc1ccccc1-c1cc(C(=O)NCc2ccccc2)no1,-3.9,0.6,-177,7,2.8*,38
O=C(CCSc1nnc2scc(-c3ccccc3)n12)NCc1ccc2c(c1)OCO2,1.2,0.6,46,10,0.5,38
CCCNC(=S)NC1CCCC1,0.088,0.8,9,7,0.9,22
O=c1[nH]c(CSc2nc3ccccc3o2)nc2c1cnn2-c1ccccc1,1.5,0.2,68*,.,0.3,78*
CCOC(=O)c1c(C)c(C(=O)NCc2cccnc2)c(C)n1CC,0.55,0.3,60*,.,0.4,70*
Cc1ccccc1C(NC(N)=O)c1ccccc1 (configuration not stated),1.7,0.1,29,4,0.7,95*
CCOCCCNC(=O)Cn1cc2c(n1)CCCC2,-0.33,1,-1,.,1,-3
Cc1ccc(C)c(-c2csc(N)c2C(=O)OC(C)C)c1,-0.43,0.3,67*,12,0.3,69*
SMILES,Cav3 T inh,CYP2C19 activ,CYP2C9 inhib,Rev-RRE block,CYP2C9 activ,CYP2C19 inh
CCOC(=O)c1oc2nc3c(cc2c1N)COC(C)(C)C3,0.034,0.7,32,.,0.7,33
CCS(=O)(=O)N1CCCC(C(=O)NCc2cccnc2)C1 (configuration not stated),0.087,0.7,1,6,1,34
CCC1=C2CC[C@H]3C(=O)N(CC(=O)OC)C(=O)[C@H]3[C@H]2[C@@]2(C)C(=NCC(=O)OC)OC(=O)N2C1=O,0.41,.,.,.,.,.
CCOC(=O)c1sc(NC(=O)CSc2nnnn2-c2ccc(C)cc2C)nc1C,.,1,6,4,0.9,-2
CN1CCC2(CC1)C1CN(C)CC=C1C(C#N)=C(N)C2(C#N)C#N (configuration not stated),.,1,3,74*,1,1
Cc1ccc(OCC(=O)NN=C2c3ccccc3-c3ccccc32)cc1,-0.04,1,-7,0,1.1,4
Cc1ccc(C(C#N)c2ccc(C(=O)c3ccc(F)cc3)cc2)cc1 (configuration not stated),0.01,0.5,60*,20,0.4,46
O=C1CN(C(=O)COC(=O)C2=COCCO2)c2ccccc2N1,0.92,1.2,-31,-2,1.3,-18
COCCCNC(=O)C1CCN(c2nc(C)cc(C)n2)CC1,-0.054,1.1,-52,2,1.5,-10
COCC(C)n1c(SCC(=O)N2CCCCC2)nc2ccccc2c1=O (configuration not stated),0.63,0.5,54*,.,0.5,46
CC(C)Oc1ccc(C(CC(=O)O)NC(=O)c2cccs2)cc1 (configuration not stated),0.53,1.1,55*,-2,0.5,-7
c1ccc(CSc2nncn2-c2ccccn2)cc1,0.02,0.1,19,11,0.8,88*
COc1cc(/C=N/n2cnnc2)ccc1OCCOc1ccccc1,1.2,0.2,58*,7,0.4,82*
CSc1ccc(/C=C/C(=O)c2ccc(NC(=O)Cc3ccccc3)cc2)cc1,-0.33,0.9,36,7,0.6,9
Cc1nc2sc(C(c3ccccc3)N3CCN(CCO)CC3)c(O)n2n1 (configuration not stated),-0.99,.,.,.,.,.
O=C(C(NS(=O)(=O)c1cccs1)c1ccccc1)N1CCN(c2ccccc2F)CC1 (configuration not stated),0.026,0.3,56*,0,0.4,69*
COc1ccc(N2CCN(c3nc(=S)n(-c4ccccc4)c(C)c3C(C)=O)CC2)cc1,0.85,1,-16,40*,1.2,-2
CCn1c(SCc2ccc(C(=O)Nc3nccs3)cc2)nnc1-c1ccc(NC(C)=O)cc1,1.2,0.6,85*,7,0.2,42
CCOC(=O)/C(C#N)=C/c1ccc(OCC(=O)Nc2ccc(OC)cc2)c(OC)c1,1.2,0.5,59*,-2,0.4,49
CCOC(=O)CSc1nc2ccc(N3CCOCC3)cc2c(=O)n1Cc1ccc2c(c1)OCO2,.,0.2,75*,.,0.3,81*
O=C(NCCCNC(=O)c1cccs1)c1cccs1,-0.0073,0.7,42,9,0.6,27
CC(Oc1ccccc1)C(=O)N1CCC2(CC1)Oc1ccc(F)cc1C(=O)C21CC(c2ccc(Cl)cc2)=NO1 (configuration not stated),-2.8,.,.,.,.,.
O=C(O)c1cccc(N2C(=O)CSC2c2c(F)cccc2Cl)c1 (configuration not stated),0.84,.,.,4,.,.
CC(C)C(c1nnnn1C1CCCCC1)N1CCc2ccccc2C1 (configuration not stated),-1.5,1,8,-3,0.9,5
CC1CC(=O)N(CC(=O)NCc2ccco2)c2ccccc2S1 (configuration not stated),0.096,0.5,2,.,1,52*
